{
  "source": "paper PMC6335142",
  "about": "(Korean Journal for Food Science of Animal Resources, 2018)",
  "key": {"[1]": {"test": "Oxygen radical absorbance capacity", "format": "biochemical", "method_in_brief": "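Sample or trolox standard mixed with 80 nM fluorescein and held 15 min at 37℃, then 150 mM AAPH added. Fluorescence (ex 480, em 520 nm) recorded every minute at 37℃. Net AUC was converted through a trolox regression and reported as μmol trolox equivalent. RP-HPLC fractions (C18, 0–40% acetonitrile in 0.1% TFA, 215 nm) were lyophilized and taken up in 75 mM phosphate buffer. Values given as means and SEM with Tukey test.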"}, "[2]": {"test_system": "HCT116 cells", "test": "MTT cell viability / proliferation assay in HCT116 cells", "format": "cell-based, human", "settings": "24 h", "method_in_brief": "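HCT116 cells grown in RPMI1640 with 10% FBS and 1% antibiotics at 37℃, 5% CO2, then seeded at 2×10^4 cells/well and left 24 h. Peptide added at 0–250 μg/mL for 24 h. MTT was added to a final 0.5 mg/mL for 4 h, and the formazan was dissolved in DMSO and read at 540 nm. Data given as means and SEM, with GLM ANOVA and Tukey test, p<0.05.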"}, "[3]": {"test_system": "ERK, JNK and p38 MAP kinase", "test": "Western blot of MAP kinase", "format": "cell-based, human", "settings": "24 h, HCT116 cells", "method_in_brief": "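HCT116 cells seeded at 2×10^5 cells/well, incubated overnight at 37℃, then given peptide at varying concentrations for 24 h. Cells washed in dPBS and lysed on ice in pH 8.0 NaCl/Tris/NP40 buffer with protease inhibitors. 15 μg protein run on 10% SDS-PAGE and blotted to PVDF, blocked in 5% BSA. Blots probed overnight at 4℃ with total and phospho ERK, JNK, p38 and β-actin antibodies (1:200), then HRP secondary. Detection by ECL chemiluminescence.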"}},
  "note": "Marks after values point to notes of the source that are not given here. Where no end group is shown, it is not given here.",
  "data": [
    {"sequence": "CCCCSVQK (cysteine pairing not given here) [P3]", "values": [
      {"measurement": "ORAC value of RP-HPLC fraction", "setting": "[1]; each 2-mL fraction lyophilized and re-dissolved in 0.5 mL 75 mM phosphate buffer", "result": "94.21 μmol of TE"},
      {"measurement": "ORAC", "setting": "[1]; fluorescein 80 nM, AAPH 150 mM, 37℃, trolox standard, means, SEM 4.662", "result": "202.66^a µM TE/g of dry matter"},
      {"measurement": "Growth of HCT116 cells", "setting": "[2]; 0–250 μg/mL", "result": "inhibited the growth of HCT116 cells in a dose-dependent manner"},
      {"measurement": "Inhibition of HCT116 cell proliferation", "setting": "[2]; 250 μg/mL", "result": 25.24, "unit": "%"},
      {"measurement": "Inhibition of HCT116 cells (as printed in results text)", "setting": "[2]; 250 μg/mL, vs control", "result": 74.76, "unit": "%"},
      {"measurement": "p38 phosphorylation", "setting": "[3]; 0, 50, 100 and 250 μg/mL", "result": "significantly phosphorylated by P3 with dose dependent"},
      {"measurement": "ERK phosphorylation", "setting": "[3]; 50 μg/mL", "result": "activated"},
      {"measurement": "JNK phosphorylation", "setting": "[3]; 100 and 250 μg/mL", "result": "significantly activated"}
    ]}
  ]
}
